Experimental findings from ChEMBL document CHEMBL1240531, “Effects of conformational restriction of 2-amino-3-benzoylthiophenes on A(1) adenosine receptor modulation” (J Med Chem, 2010) are described below.

For assay [1], the target named is T1, Adenosine receptor A1 (Rattus norvegicus) (UniProt P25099).
T1 sequence (whole entry): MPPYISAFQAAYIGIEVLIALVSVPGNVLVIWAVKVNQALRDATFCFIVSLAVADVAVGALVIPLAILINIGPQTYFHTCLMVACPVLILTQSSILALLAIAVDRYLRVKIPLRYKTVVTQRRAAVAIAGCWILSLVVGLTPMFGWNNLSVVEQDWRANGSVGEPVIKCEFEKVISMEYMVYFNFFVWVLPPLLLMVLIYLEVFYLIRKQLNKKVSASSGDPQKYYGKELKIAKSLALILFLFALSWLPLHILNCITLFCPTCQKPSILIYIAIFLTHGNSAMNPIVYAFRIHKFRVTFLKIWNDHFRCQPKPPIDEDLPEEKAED
The assay is described as follows: Allosteric enhancement of human adenosine A1 receptor in rat brain membranes assessed as increase of [3H]N6-cyclohexyladenosine binding at 100 uM relative to control. In kind it is cell membranes.

Assay [2] deals with T2, Adenosine receptor A1 (Homo sapiens) (UniProt P30542).
T2 sequence (whole entry): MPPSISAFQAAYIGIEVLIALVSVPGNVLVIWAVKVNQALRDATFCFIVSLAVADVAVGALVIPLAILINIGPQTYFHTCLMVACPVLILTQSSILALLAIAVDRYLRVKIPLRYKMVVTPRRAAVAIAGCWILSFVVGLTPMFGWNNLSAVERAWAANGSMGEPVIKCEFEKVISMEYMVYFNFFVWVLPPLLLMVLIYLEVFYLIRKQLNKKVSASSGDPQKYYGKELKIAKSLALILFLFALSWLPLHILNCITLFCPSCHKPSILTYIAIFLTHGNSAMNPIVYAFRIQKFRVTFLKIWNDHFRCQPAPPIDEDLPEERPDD
Kind of assay: Allosteric enhancement of human adenosine A1 receptor expressed in CHO FlpIn cells assessed as increase of ERK1/2 phosphorylation at 3 to 10 uM relative to N(6)-(R-phenylisopropyl)adenosine. In kind it is cell-based.

In assay [3] the target is T2, Adenosine receptor A1 (Homo sapiens). The assay is described as follows: Allosteric enhancement of human adenosine A1 receptor expressed in CHO FlpIn cells assessed as potentiation of N(6)-(R-phenylisopropyl)adenosine-induced ERK1/2 phosphorylation at 10 uM relative to N(6)-(R-phenylisopropyl)adenosine. In kind it is cell-based.
The target is the same in assay [4]. Kind of assay: Allosteric enhancement of human adenosine A1 receptor expressed in CHO FlpIn cells assessed as potentiation of N(6)-(R-phenylisopropyl)adenosine-induced ERK1/2 phosphorylation at 3 uM relative to N(6)-(R-phenylisopropyl)adenosine. In kind it is cell-based.
Another assay deals with T3, Adenosine receptor A1 (Homo sapiens, UniProt P30542).
T3 sequence (P30542 whole entry): T2 sequence (whole entry)
Kind of assay: Antagonist activity at human adenosine A1 receptor expressed in CHO FlpIn cells assessed as inhibition of N(6)-(R-phenylisopropyl)adenosine-induced ERK1/2 phosphorylation. In kind it is functional, cell-based. The conditions noted are these: read-out: pA2 (converted). In a few lines:
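Human A1AR FlpIn-CHO cells were pretreated with 1 U/mL adenosine deaminase for 30 min, then with test ligand over a concentration range for 30 min at 37 °C. R-PIA was then added for 5 min stimulation. Lysates were assayed for phospho-ERK1/2 by AlphaScreen SureFire. Response was expressed as percent of the 6 min 3% FBS response. Three experiments in triplicate, mean ± SEM. Curves were fitted globally to a competitive or allosteric model.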

In the case of `Nc1ccccc1C(=O)c1ccccc1`, the Activity in assay [1] stood at 34%.
Consider `Nc1sccc1C(=O)c1ccccc1`, for which the Activity is 5% in assay [2], 59% in assay [1], 30% in assay [3] and 48% in assay [4].
With `Nc1sc2c(c1C(=O)c1ccc(Cl)cc1)-c1cc(C(F)(F)F)ccc1C2`, the Activity in assay [2] is 5%; in assay [3], 73%; in assay [4], 62%.
As for `Nc1sccc1C(=O)c1ccc(Cl)cc1`, the Activity turned out to be 5% in assay [2], 40% in assay [3] and 50% in assay [4].
Take `Nc1sc(-c2cncnc2)cc1C(=O)c1ccc(Cl)cc1`: at Adenosine receptor A1, the Kb is 145 nM. The figures for the Activity in assay [2], in assay [3] and in assay [4] were 5%, 4% and 7%, respectively.
Take `CN(C)c1ccc(-c2sc(N)c3c2-c2ccccc2C3=O)cc1`: the values for the Activity in assay [2], in assay [3] and in assay [4] were 5%, 32% and 48%, respectively.
As to `Nc1sc(-c2ccc(C(=O)O)cc2)cc1C(=O)c1ccccc1`, the Activity in assay [2] worked out at 5%; in assay [3], 27%; in assay [4] it was 51%.
Take `Nc1scc2c1C(=O)c1ccc(Cl)cc1-2`: the Activity in assay [2] worked out at 20%; in assay [3] it was 29%; in assay [4] it was 56%.
On to `Nc1scc2c1C(=O)c1ccccc1-2`, for which the Activity in assay [2] was 5%; in assay [3], 27%; in assay [4], 45%.
The like results for `Nc1sc(-c2ccccc2)cc1C(=O)c1ccc(Cl)cc1` were, in that order, 5%, 16% and 46%.
As for `Nc1sc(-c2ccccc2)cc1C(=O)c1ccccc1`, the Kb at Adenosine receptor A1 was 209 nM. The Activity in assay [2] worked out at 5%; in assay [3], 1%; in assay [4], 12%.
Regarding `Nc1scc2c1C(=O)c1c(Cl)cccc1-2`, the Activity in assay [2] turned out to be 5%; in assay [3], 38%; in assay [4], 45%.
For the molecule `Nc1sc2c(c1C(=O)c1ccccc1)-c1ccccc1C2`, the Activity in assay [2] came to 5%; in assay [3], 9%; in assay [4], 23%.
In the same order, the values of `Nc1sc(-c2ccccc2)c2c1C(=O)c1ccccc1-2` are 5%, 3% and 19%.
As for `CN(C)c1ccc(-c2cc(C(=O)c3ccc(Cl)cc3)c(N)s2)cc1`, the results for the Activity in assay [2], in assay [3] and in assay [4] were 5%, 41% and 56%, respectively.
In the same order, the values of `Nc1sc2c(c1C(=O)c1ccc(Cl)cc1)-c1ccccc1C2` are 20%, 84% and 81%.
As for `Nc1sc(-c2cncnc2)c2c1C(=O)c1ccccc1-2`, on Adenosine receptor A1, the Kb was 646 nM. The Activity in assay [2] stood at 5%; in assay [3] it was 7%; in assay [4], 19%.
Turning to `Nc1sc2c(c1C(=O)c1ccccc1)-c1cccc(C(F)(F)F)c1C2`, the Activity in assay [2] stood at 5%; in assay [3] it was 49%; in assay [4] it was 56%.
Take `Nc1sc(-c2cncnc2)cc1C(=O)c1ccccc1`: the Activity turned out to be 5% in assay [2], 2% in assay [3] and 18% in assay [4].
With `COc1ccc(-c2sc(N)c3c2-c2ccccc2C3=O)cc1`, the Activity in assay [2] is 5%; in assay [3] it was 18%; in assay [4], 37%.
In the same order, the values of `COc1ccc(-c2cc(C(=O)c3ccc(Cl)cc3)c(N)s2)cc1` are 5%, 29% and 51%.
As for `Nc1sc(-c2ccncc2)c2c1C(=O)c1ccccc1-2`, the Activity in assay [2] was found to be 5%; in assay [3], 17%; in assay [4], 28%.
For the molecule `Nc1sc2c(c1C(=O)c1ccccc1)-c1cc(C(F)(F)F)ccc1C2`, the Activity in assay [2] is 5%; in assay [3], 38%; in assay [4], 52%.
Regarding `Nc1sc(-c2ccncc2)cc1C(=O)c1ccc(Cl)cc1`, the Activity was 5% in assay [2], 17% in assay [3] and 44% in assay [4].
Regarding `COc1ccc(-c2cc(C(=O)c3ccccc3)c(N)s2)cc1`, the Activity in assay [2] worked out at 5%; in assay [3], 14%; in assay [4] it was 31%.
For the molecule `Nc1cccc2c1C(=O)c1ccccc1-2`, the Activity in assay [1] stood at 122%.
Take `Nc1sc(-c2ccc(C(=O)O)cc2)c2c1C(=O)c1ccccc1-2`: the Activity was 5% in assay [2], 7% in assay [3] and 19% in assay [4].
In the case of `Nc1sc(-c2ccc(C(=O)O)cc2)cc1C(=O)c1ccc(Cl)cc1`, the Activity in assay [2] came to 5%; in assay [3] it was 29%; in assay [4] it was 27%.
Regarding `Nc1sc(-c2ccncc2)cc1C(=O)c1ccccc1`, the Activity in assay [2] worked out at 5%; in assay [3], 17%; in assay [4] it was 23%.
The like results for `CN(C)c1ccc(-c2cc(C(=O)c3ccccc3)c(N)s2)cc1` were, in that order, 5%, 29% and 50%.
As to `Nc1sc2c(c1C(=O)c1ccc(Cl)cc1)-c1cccc(C(F)(F)F)c1C2`, the Activity in assay [2] is 5%; in assay [3], 73%; in assay [4], 65%.
